Screens from PubChem.
Hits are enriched below; roughly 2% of the tested compounds scored in any of these assays.
MBD2 inh: inhibitors of MBD2 binding to methylated DNA, primary screen, biochemical, TR-FRET, DNA-binding domain, human | Methyl-CpG-binding domain protein 2 (Homo sapiens), Q9UBB5 | MBD2 binding to methylated oligonucleotide | inhibition, % at 4.4 µM | 370,000 tested, 0.31% active; in the data active = inhibition above about 13%
Target sequence (Q9UBB5 whole entry, looked up, the tested form may be a part): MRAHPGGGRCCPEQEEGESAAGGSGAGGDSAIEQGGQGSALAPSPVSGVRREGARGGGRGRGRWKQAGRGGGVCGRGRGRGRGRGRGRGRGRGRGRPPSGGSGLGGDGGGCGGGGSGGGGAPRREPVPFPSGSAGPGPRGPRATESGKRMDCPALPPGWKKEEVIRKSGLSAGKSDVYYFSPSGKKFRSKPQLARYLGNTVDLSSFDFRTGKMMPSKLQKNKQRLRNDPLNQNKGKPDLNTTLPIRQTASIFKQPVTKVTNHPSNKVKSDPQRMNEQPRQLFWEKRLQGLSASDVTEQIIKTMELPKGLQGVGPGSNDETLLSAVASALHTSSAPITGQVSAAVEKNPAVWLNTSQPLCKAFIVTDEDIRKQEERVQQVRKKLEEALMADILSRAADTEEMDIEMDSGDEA
ASAP1 GAP inh: inhibitors of human ASAP1 ArfGAP activity, primary screen, biochemical, fluorescence polarization; AID 624377, 2012; ASAP1-stimulated ARF1 GTP hydrolysis, GDP FP detection; Arf-GAP with SH3 domain, ANK repeat and PH domain-containing protein 1 (Homo sapiens), …; 360,000 tested, 0.19% active; inhibition, % at 16.5 µM; in the data active = inhibition above about 25%
ARFGAP1 inh: inhibitors of rat ARFGAP1 GAP activity, primary screen, biochemical, fluorescence polarization, GDP tracer; ADP-ribosylation factor GTPase-activating protein 1 (Rattus norvegicus), Q62848; Arfgap1-stimulated ARF1 GTP hydrolysis, GDP FP detection; inhibition, % at 16.5 µM; 360,000 tested, 0.26% active; AID 651572, 2012;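 active = inhibition above a per-plate limit, mean inhibition of low control wells plus 3 SD, cut at about 25% in these data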
Target sequence (Q62848 1-136 limits assumed): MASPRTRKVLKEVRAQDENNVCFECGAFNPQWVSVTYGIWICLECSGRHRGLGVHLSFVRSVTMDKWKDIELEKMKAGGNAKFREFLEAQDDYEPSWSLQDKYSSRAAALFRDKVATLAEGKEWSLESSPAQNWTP
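Material: truncated rat Arfgap1 GAP domain; Incubation: compound-enzyme preincubation 20 min, reaction 120 min, detection 60 min, 25 °C; Read-out: percent inhibition of Arfgap1-stimulated GTP hydrolysis; Technique: FP, GDP Alexa 633 tracer displaced from anti-GDP antibody, 620/688 nm; Controls: No-Arfgap1 wells (100%) versus DMSO full-reaction wells (0%); Replication: single well per compound.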
LEDGF integ inh: blockers of LEDGF/p75-dependent integrase strand transfer – biochemical, TR-FRET, high throughput, primary screen | HIV-1 integrase (with human LEDGF/p75) | TR-FRET IN-LEDGF/p75 DNA integration, Eu/Cy5 | inhibition, % at 3.7 µM | 370,000 tested, 0.64% active | AID 743269, 2014;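 active = inhibition above the screen-wide mean plus 3 SD, cut at about 13% in these data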;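 also: signal is the Cy5 over europium emission ratio at 671 and 618 nm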
TCR-CD3 inh: inhibitors of human TCR-CD3 interaction, primary screen, biochemical, fluorescence, TAMRA-labeled TCR probe; T-cell receptor (TCR); inhibition, % at 9.4 µM; 360,000 tested, 0.37% active; AID 651800, 2012;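 also: recombinant mutant TCR 2C K166C tagged with TAMRA read by polarization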
UHRF1 MBD2 ctr: UHRF1 methylated DNA binding inhibitors, primary screen, counter-screen for MBD2 inhibitor project, biochemical, TR-FRET, human UHRF1, single concentration; UHRF1 binding to methylated oligo; inhibition, % at 4.4 µM; 370,000 tested, 0.75% active; AID 687016, 2013; in the data active = inhibition above about 21%;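 also: UHRF1 SRA domain binding a hemimethylated CpG hairpin DNA probe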
BSA TAMRA ctr: compounds interfering with TAMRA-BSA probe, counter-screen for TCR-CD3 interaction inhibitor project, biochemical, fluorescence, TAMRA-labeled BSA | shares compounds with TCR-CD3 inh | TAMRA-labeled BSA probe fluorescence counterscreen | inhibition, % at 9.4 µM | 1,200 tested, 10% active; in the data active = inhibition above about 23%
TCR-CD3 conf: TCR-CD3 interaction inhibitors, retest, confirmation, biochemical, fluorescence, TAMRA-labeled TCR probe; inhibition, % at 9.4 µM; AID 652036, 2013; TAMRA-labeled TCR probe fluorescence binding assay; 1,200 tested, 48% active; shares compounds with TCR-CD3 inh
A number is an active result; 0 = inactive; - = no result given; + = active, no number. Rule as the data show it, unless noted: active = inhibition above about 19%; inactive = the rest.

SMILES | MBD2 inh | ASAP1 GAP inh | ARFGAP1 inh | LEDGF integ inh | TCR-CD3 inh | UHRF1 MBD2 ctr | BSA TAMRA ctr | TCR-CD3 conf
N#Cc1c(N(CCO)CCO)nc(N)c2c(N)nc3c(c12)CC(=O)N3CC1CCCO1 (stereo not given) | 0 | 0 | 0 | 0 | 24.6 | 0 | 0 | 0
O=C(OCC1OC(n2ccc(=O)[nH]c2=O)C2OC12)c1ccccc1 (stereo not given) | 0 | 0 | 0 | 0 | 0 | 0 | - | -
O=C(COC(=O)c1cc(-c2cccc3ccccc23)nc2ccccc12)NC1CCS(=O)(=O)C1 (stereo not given) | 0 | 0 | 0 | 0 | 29.8 | 0 | 54.4 | 37.7
O=C1c2cccc3c(O)ccc(c23)C(=O)N1Cc1ccccc1 | 0 | 0 | 0 | 0 | 59 | 0 | 74 | 57
O=C(CCc1ccccc1)Nc1ccc(NC(=O)c2ccco2)cc1 | 0 | 0 | 0 | 0 | 0 | 0 | - | -
CNC(=S)NNC(=O)c1cccn(Cc2ccc(Cl)cc2Cl)c1=O | 0 | 0 | 0 | 0 | 27 | 0 | 0 | 26
O=C1Cc2ccccc2C(=O)N1c1cccc(Cl)c1 | 0 | 0 | 0 | 0 | 0 | 0 | - | -
Cc1c(NC(=S)N/N=C/c2ccc([N+](=O)[O-])cc2O)c(=O)n(-c2ccccc2)n1C | 0 | 0 | 0 | 0 | 24 | 0 | 0 | 0
NC(=O)[C@H]1CC2(CC(c3cccc(NC(=O)COc4ccc(Cl)cc4)c3)=NO2)CN1C(=O)C(c1ccccc1)c1ccccc1 (stereo not given in full) | 0 | 0 | 0 | 0 | 31.6 | 0 | 0 | 22.6
CNC(=O)c1ccccc1Nc1ccc(SC(F)F)cc1 | 0 | 0 | 0 | 0 | 0 | 0 | - | -
C#CCN(C[C@@H]1[C@@H](OC(=O)NCc2ccc(OC)c(OC)c2)[C@@H](OC(=O)NCc2ccc(OC)c(OC)c2)Cn2c(=O)ccc(=O)n21)S(=O)(=O)c1ccc(C)cc1 | 0 | 0 | 0 | 0 | 0 | 0 | - | -
O=C(N/N=C/c1ccc(O)cc1)c1[nH]c2ccc(Br)cc2c1-c1ccccc1 | 0 | 0 | 0 | 0 | 0 | 0 | - | -
O=C(CCCN1C(=O)S/C(=C\c2ccccc2)C1=O)NNC(=O)c1ccccc1O | 0 | 0 | 0 | 0 | 28 | 0 | 0 | 22
O=C(N/N=C/c1cc(Br)cc(Br)c1O)c1cccc(N2CCCC2=O)c1 | 0 | 0 | 0 | 0 | 36.7 | 0 | 0 | 47.6
COC(=O)Nc1ccc(S(=O)(=O)NNC(=O)c2c(O)c3ccccc3n(C)c2=O)cc1 | 0 | 0 | 0 | 0 | 55.8 | 0 | 0 | 24.7
O=C(c1ccc(=O)[nH]n1)N1CCN(S(=O)(=O)c2cccc(F)c2)CC1 | 0 | 0 | 0 | 0 | 0 | 0 | - | -
CCOC(=O)C1=C[C@@H](CC)N(S(=O)(=O)c2ccc(C)cc2)[C@H]1c1cccs1 | 0 | 0 | 0 | 0 | 0 | 0 | - | -
CCn1c(-c2ccco2)n[nH]c1=S | 0 | 0 | 0 | 0 | 0 | 0 | - | -
Cc1nnsc1C(=O)N/N=C/c1ccc2ccccc2c1O | 0 | 0 | 0 | 0 | 41 | 0 | 0 | 29
COc1cc(OC)cc(C(=O)NNC(=O)c2cc3ccccc3cc2O)c1 | 0 | 0 | 0 | 0 | 25.9 | 0 | 0 | 0
CCCNC(=O)c1cc(C2CCCCN2C(=O)c2ccc(C(C)C)cc2)on1 (stereo not given) | 0 | 0 | 0 | 0 | 0 | 0 | - | -
Cc1cccc(NC(=O)c2cccc(S(=O)(=O)NCc3ccccc3)c2)n1 | 0 | 0 | 0 | 0 | 0 | 0 | - | -
O=C(NCCSc1c[nH]c2ccccc12)c1c(F)cccc1F | 0 | 0 | 0 | 0 | 0 | 0 | - | -
COc1ccc(S(=O)(=O)N2CCCCC2c2cc(C(=O)Nc3ccc(F)c(Cl)c3)no2)cc1 (stereo not given) | 0 | 0 | 0 | 0 | 0 | 0 | - | -
Cc1ccc(NC(=O)NNC(=O)c2cc3ccccc3cc2O)cc1 | 0 | 0 | 0 | 0 | 31.7 | 0 | 0 | 21.0
SMILES | MBD2 inh | ASAP1 GAP inh | ARFGAP1 inh | LEDGF integ inh | TCR-CD3 inh | UHRF1 MBD2 ctr | BSA TAMRA ctr | TCR-CD3 conf
O=C(O)c1ccccc1C1=Nc2ccc(O)cc2Oc2cc(O)ccc21 | 0 | 0 | 0 | 0 | 34 | 0 | 57 | 47
CC1(C)CC2CC(C)(CN2S(=O)(=O)c2ccc(C(=O)Nc3ccc(S(=O)(=O)N4CCOCC4)cc3)cc2)C1 (stereo not given) | 0 | 0 | 0 | 0 | 40.6 | 0 | 23.0 | 56.2
O=C(CNC(=O)c1ccccc1Br)N/N=C\c1cc([N+](=O)[O-])cc(Br)c1O | 0 | 0 | 0 | 0 | 68.6 | 0 | 0 | 60.5
Cc1nn(C)cc1NC(=O)C[C@H]1CC[C@H]2[C@@H](COc3ccc(NC(=O)Nc4ccccc4)cc3C(=O)N2C)O1 | 0 | - | - | 0 | - | 0 | - | -
O=C(NC(=S)N1CCCC1)c1ccccc1Cl | 0 | 0 | 0 | 0 | 0 | 0 | - | -
CCOC(=O)C(CC)/C(C)=N\NC(=O)c1ccccc1O (stereo not given) | 0 | 0 | 0 | 0 | 35 | 0 | 0 | 38
CC1=NNC(=O)C1CCC(=O)N/N=C/c1ccc(Cl)cc1 (stereo not given) | 0 | 0 | 0 | 0 | 0 | 0 | - | -
C/C(=N/NC(=O)c1cc2ccccc2cc1O)C1C(=O)c2ccccc2C1=O | 0 | 0 | 0 | 0 | 45 | 0 | 0 | 68
Cc1ccc(Cl)cc1N1CCN(C(=O)C(C)n2ncn3cccc3c2=O)CC1 (stereo not given) | 0 | 0 | 0 | 0 | 0 | 0 | - | -
C[C@@H]1Cn2cnc(C(=O)N3CCN(C(=O)OC(C)(C)C)CC3)c2C(=O)N1 | 0 | 0 | 0 | 0 | 20 | 0 | 0 | 0
COCCn1c(SC(C)C(=O)NCC2CCCO2)nc2scc(-c3ccc(F)cc3)c2c1=O (stereo not given) | 0 | 0 | 0 | 0 | 0 | 0 | - | -
COc1ccc2nc(-c3ccc(CN4CCC5(CC4)CNc4ccccc45)cc3)c(-c3ccccc3)nc2c1 | 0 | 0 | 0 | 0 | 0 | 0 | - | -
O=C(NNC(=O)c1ccccc1O)c1cc2ccccc2o1 | 0 | 0 | 0 | 0 | 33.1 | 0 | 0 | 21.8
O=C(c1ccc([N+](=O)[O-])c(CS(=O)(=O)c2ccc(Cl)cc2)c1)N1CCCC1 | 0 | 0 | 0 | 0 | 0 | 0 | - | -
Cc1nc(N)sc1-c1csc(Nc2ncccn2)n1 | 0 | 0 | 0 | 0 | 19.6 | 0 | 0 | 20.4
Cc1ccc(C(=O)Nc2cnc3ccccn3c2=O)cc1 | 0 | 0 | 0 | 0 | 25.4 | 0 | 0 | 0
C/C(=N\NC(=O)c1ccccc1O)C1C(=O)c2ccccc2C1=O | 0 | 0 | 0 | 0 | 33 | 0 | 0 | 42
